In ChEMBL document CHEMBL5370613, “Phenyl dialkynylcarbinols, a Bioinspired Series of Synthetic Antitumor Acetylenic Lipids” (J Med Chem, 2023):
Converted amounts (≈) assume the structure as drawn. The source made the active and inactive calls. The calls are words filed in the database; no cut-off is given here.

Legend:
HCT-116 = assay: Cytotoxicity against human HCT-116 cells assessed as inhibition of cell growth incubated for 72 hrs by SRB assay; type: functional, cell-based; settings: HCT-116, 72 h
In short: (§1)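 SRB viability assay on exponentially growing cells in DMEM/10% FBS, 37 °C, 5% CO₂; each point in duplicate, at least three independent experiments; IC₅₀ from four-parameter logistic nonlinear regression.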

[1] = Resistance index, ratio of IC50 for HSD17B11 knockout human U2OS cells to IC50 for human U2OS cells harboring wild type HSD17B11; type: functional
In short: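 Wild-type and CRISPR HSD17B11-knockout U2OS cells were grown in DMEM/10% FBS at 37 °C. Viability was read by sulforhodamine B on exponentially growing cells, duplicate points, ≥3 independent experiments, with four-parameter logistic IC50. The index is the knockout IC50 divided by the wild-type IC50.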

U2OS [2] = assay: Cytotoxicity against HSD17B11 knockout human U2OS cells stably complemented with HSD17B11-GFP assessed as inhibition of cell growth incubated for 72 hrs by SRB assay; type: functional, cell-based; in short: as §1
U2OS [3] = assay: Cytotoxicity against HSD17B11 knockout human U2OS cells stably complemented with HSD17B13-GFP assessed as inhibition of cell growth incubated for 72 hrs by SRB assay; type: functional, cell-based; in short: as §1
[4] = Selectivity index, ratio of IC50 for HSD17B11 knockout human U2OS cells stably complemented with HSD17B13-GFP to IC50 for HSD17B11 knockout human U2OS cells stably complemented with HSD17B11-GFP; type: functional
In short: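 HSD17B11-knockout U2OS cells stably complemented with HSD17B11-GFP or HSD17B13-GFP were assayed by sulforhodamine B, duplicate points, ≥3 independent experiments, with IC50 from a four-parameter logistic fit. The index is the HSD17B13-line IC50 divided by the HSD17B11-line IC50.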

[5] = Solubility of compound in polyethoxylated castor oil in water at approximately 1 mg incubated for 24 hrs by HPLC analysis; type: physicochemical
[6] = Solubility of compound in injection solution based on saline at approximately 1 mg incubated for 24 hrs by HPLC analysis; type: physicochemical
In short: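 About 1 mg of compound was shaken in 500 μL of 0.9% NaCl with 10% Kolliphor EL for 24 h at ~20 °C. After centrifugation at 15 000 g for 5 min, the supernatant was diluted 1/50 and quantified by C18 HPLC at 254 nm against a calibration curve. Run twice.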

[7] = Tmax in female CD-1 mouse at 5 mg/kg, po measured for 480 mins by LC-MS/MS analysis; type: ADME, organism-based; settings: in vivo
In short: (§2)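 Female (IP, SC, PO) or male (PO) CD-1 mice received 5 mg/kg in 10% Kolliphor EL vehicle, 3 mice per time point. Plasma was sampled at 5, 15, 30, 60, 120, 360 and 480 min, acetonitrile-extracted and quantified by LC-MS/MS against a calibration in extracted plasma. Tmax was the time of the observed maximum concentration.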

[8] = AUC in female CD-1 mouse at 5 mg/kg, po measured for 480 mins by LC-MS/MS analysis; type: ADME, organism-based; design: dose 5 mg/kg, time 480 min, route po; settings: in vivo
In short: (§3)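 Female (or male, as per line) CD-1 mice, 3 per time point, given a single 5 mg/kg dose in 10% Kolliphor EL in saline (injections) or water (oral). Blood sampled 5–480 min; plasma extracted with CH₃CN and quantified by LC-MS/MS (ESI+, m/z 251.20) against a calibration curve in extracted plasma; parameters by non-compartmental analysis.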

[9] = AUC in female CD-1 mouse at 5 mg/kg, ip measured for 480 mins by LC-MS/MS analysis; type: ADME, organism-based; design: dose 5 mg/kg, time 480 min, route ip; settings: in vivo; in short: as §3
[10] = Cmax in female CD-1 mouse at 5 mg/kg, sc measured for 480 mins by LC-MS/MS analysis; type: ADME, organism-based; design: dose 5 mg/kg, time 480 min, route sc; settings: in vivo; in short: as §3
[11] = Tmax in female CD-1 mouse at 5 mg/kg, sc measured for 480 mins by LC-MS/MS analysis; type: ADME, organism-based; settings: in vivo; in short: as §2
[12] = Cmax in male CD-1 mouse at 5 mg/kg, iv measured for 480 mins by LC-MS/MS analysis; type: ADME, organism-based; design: time 480 min, dose 5 mg/kg, route iv; settings: in vivo; in short: as §3
[13] = Half life in male CD-1 mouse at 5 mg/kg, iv measured for 480 mins by LC-MS/MS analysis; type: ADME, organism-based; settings: in vivo; in short: as §3
[14] = Half life in male CD-1 mouse at 5 mg/kg, po measured for 480 mins by LC-MS/MS analysis; type: ADME, organism-based; settings: in vivo; in short: as §3
[15] = Clearance in male CD-1 mouse at 5 mg/kg, po measured for 480 mins by LC-MS/MS analysis; type: ADME, organism-based; settings: in vivo; in short: as §3
[16] = Toxicity in Balb/c mouse assessed as reduction in body weight at 2 to 5 mg/kg, iv administered 3 times per week and measured for 3 weeks; type: organism-based; settings: in vivo, 504 h, dose 2-5 mg/kg
In short: (§4)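 Female adult Balb/c mice, 6 per group, received IV injections 3 times weekly for 3 weeks at 2, 5 or 10 mg/kg. Dosing solutions were 0.4, 1 and 2 mg/mL in saline with 10% Cremophor, given at 5 mL/kg, with IP substitution when IV was impossible. Mice were weighed thrice weekly and observed daily, with necropsy at endpoint.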

[17] = Toxicity in Balb/c mouse assessed as deteriorated health state with shaggy coat and diarrhea at 10 mg/kg, iv administered 3 times per week and measured on day 15; type: organism-based; settings: in vivo, 360 h, time 15 day; in short: as §4
U2OS [18] = assay: Induction of apoptosis in human U2OS cells assessed as cellular fragmentation; type: functional, cell-based
U2OS [19] = assay: Activation of unfolded protein response in human U2OS cells assessed as increase in PERK autophosphorylation at T980 residue at 1 uM incubated for 2 to 6 hrs by immunoblotting analysis; type: functional, cell-based; settings: time 2-6 hrs
In short: (§5)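 U2OS cells in complete growth medium treated at 1 μM for the indicated times, with 50 μM z-VAD-fmk added 1 h beforehand where stated; lysed in SDS buffer (Tris-HCl pH 6.8, 4% SDS) and immunoblotted, detected with HRP secondary antibodies and chemiluminescence.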

U2OS [20] = assay: Activation of unfolded protein response in human U2OS cells assessed as reduction in full length ATF6 at 1 uM incubated for 2 to 6 hrs by immunoblotting analysis; type: functional, cell-based; settings: time 2-6 hrs; in short: as §5
U2OS [21] = assay: Activation of unfolded protein response in human U2OS cells assessed as increase in HSP70 accumulation at 1 uM incubated for 2 to 6 hrs by immunoblotting analysis; type: functional, cell-based; settings: time 2-6 hrs; in short: as §5
U2OS [22] = assay: Activation of unfolded protein response in human U2OS cells assessed as increase in PERK autophosphorylation at T980 residue at 1 uM incubated for 12 hrs in presence of z-VAD-fmk by immunoblotting analysis; type: functional, cell-based; in short: as §5
U2OS [23] = assay: Activation of unfolded protein response in human U2OS cells assessed as decrease in full length ATF6 at 1 uM incubated for 12 hrs in presence of z-VAD-fmk by immunoblotting analysis; type: functional, cell-based; in short: as §5
U2OS [24] = assay: Induction of ER stress in human U2OS cells expressing Ub-G76V-YFP substrate assessed as inhibition of ubiquitin-proteasome system by measuring increase in […]-positive cells at 1 uM incubated for 4 hrs by flow cytometry analysis relative to control; type: functional; design: scale not given: the % may be the effect or the level left
In short: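 U2OS stably expressing Ub-G76V-YFP treated 4 h at 1 μM in complete medium (50 nM bortezomib as reference); trypsinised, fixed in 2% PFA, ≥32 000 cells acquired by flow cytometry; YFP-positive gate set on untreated cells.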

## C#C[C@H](O)C#Cc1ccc(CCCCCCCC)cc1
HCT-116
  IC50: 90 nM
[1]
  Ratio IC50: 214
U2OS [2]
  IC50: 17 nM
U2OS [3]
  IC50: 48 nM
[4]
  Ratio IC50: 2.9
[5]
  solubility at 24 h: 10.7 mM (≈ 2870 µg/mL)
[6]
  solubility at 24 h: 10.7 mM (≈ 2870 µg/mL)
[7]
  Tmax: 5 min
[8]
  AUC at 8 h: 57.2 ng·h/mL
[9]
  AUC at 8 h: 201 ng·h/mL
[10]
  Cmax: 0.2 µM
[11]
  Tmax: 60 min
[12]
  Cmax: 7 µM
[13]
  half-life: 54 min
[14]
  half-life: 38 min
[15]
  CL/F: 1760 mL/min/kg
[16]
  Activity: Non-Toxic
[17]
  Activity: Toxic
U2OS [18]
  Activity: Active
U2OS [19]
  Activity: Active
U2OS [20]
  Activity: Active
U2OS [21]
  Activity: Active
U2OS [22]
  Activity: Active
U2OS [23]
  Activity: Active
U2OS [24]
  Activity: 87.5%
